Screening data: PubChem BioAssay, several laboratories
Sampled rows, rich in hits. Any-hit rate of the full collection: about 3%.
Cardio protect – myocardial damage modulation in H9c2 cells; H9c2 cardiomyocytes, H2O2 injury protection, ATPLite, 2 h; protection from H2O2 cell death, % at 20 µM; actives 0.63% (n = 360,000); AID 588492;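 active = compounds giving at least 50% protection of heart cells from peroxide-induced death in the single-dose screen, raw or plate-pattern-corrected value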;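 also: 0% = DMSO wells with peroxide and 100% = DMSO wells without peroxide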
Myeloid diff 2 – promotes myeloid progenitor differentiation | ER-HoxA9 myeloid progenitors, lysozyme-GFP differentiation, flow cytometry | calls only at 10 µM | actives 1% (n = 360,000) | AID 624256;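 active = normalized GFP-positive differentiation at or above the plate's own cutoff, the solvent-only control mean plus 3 SD; inconclusive = no clear call, values can overlap the other calls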;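 also: cells exposed to compound for four days before flow analysis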
Exocytosis inh – lytic granule exocytosis inhibition. TALL-104 LAMP-1 surface exposure, flow cytometry; cells stimulated with thapsigargin and PMA. inhibition, % at 10 µM. actives 0.66% (n = 360,000);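 active = inhibition above about 55%, limit read from the data; inconclusive = no clear call, values can overlap the other calls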
SENP1 FRET inh – inhibitors of human SENP1 SUMO protease catalytic domain; inhibition, % at 10 µM; actives 0.21% (n = 360,000); Q9P0U3; recombinant SENP1 catalytic domain, CyPet-SUMO1-YPet FRET cleavage; AID 624204;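 active = inhibition at least 30% at 10 µM, raw YFP signal under a set limit, fluorescence ratio 0.5 to 1.5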;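 also: 0% = enzyme with DMSO and 100% = no enzyme wells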
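Assay system: hSENP1 catalytic domain, recombinant. Amount: SENP1 enzyme, 20 pM final. Schedule: 50 min reaction, RT, dark. Technique: FRET, CFP and YFP emission. Control set: no-enzyme wells low, DMSO-plus-enzyme wells high control.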
DSG3 Ab inh – inhibitors of pemphigus antibody binding to human desmoglein-3; P32926; DSG3-coupled beads, scFv-anti-DSG3-GFP binding, flow cytometry; hits give low values; binding (percent of control), % at 10 µM; actives 0.48% (n = 310,000);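 active = binding more than 3 SD below its plate's average and above zero; inconclusive = below that plate limit but binding exactly zero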;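 also: hits lower antibody fragment binding to DSG3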
HNF4A DNA FP – change in binding of human HNF4 alpha to DNA. P41235. HNF4a-FITC DNA binding, fluorescence polarization, 1 h. activity change, % at 10 µM. actives 0.3% (n = 360,000). AID 1224865; in the data active = activity change above about 30%, passing the limit was not always enough
* hit, by the source's call; i = inactive; ? = inconclusive; · = not tested or not shown; + = active, no number; ! = not confirmed by another sample.

SMILES | Cardio protect | Myeloid diff 2 | Exocytosis inh | SENP1 FRET inh | DSG3 Ab inh | HNF4A DNA FP
CN1CCN(C(=O)CSc2nc(-c3cccs3)ccc2C#N)CC1 | 8 | + | -1 | -14 | · | 8
CC1(C)Oc2ccc3ccc(=O)oc3c2/C(=C/Nc2ccccn2)C1=O | 56* | i | 0 | -16 | 101 | 3
CCOc1ccc(OCC(O)CNC2CCN(Cc3ccccc3)CC2)cc1 (centres undefined) | 8 | i | 3 | 0 | 105 | 1
CN(C)c1ccc(C=C2SC(=S)N(Cc3ccco3)C2=O)cc1 | -1 | + | 105* | -27 | 418 | 128
COc1ccc2c(n1)Sc1nc3ccccc3nc1N2 | -20 | + | 62* | -22 | 102 | 32
CCOc1ccc(C(C(=O)NC2CCCC2)N(C(=O)c2snc(C(N)=O)c2N)c2cccc(O)c2)cc1 (centres undefined) | 81* | i | 6 | -18 | 95 | 1
NC(CCC(=O)NC(CS)C(=O)NCC(=O)O)C(=O)O (centres undefined) | 3 | + | -3 | 1 | 102 | 0
Cc1cccn2c(=O)c3cc(C(=O)NC4CCCCC4C)n(C)c3nc12 (centres undefined) | 4 | + | -1 | -122 | 101 | -3
C/C(=N\NC(=S)Nc1cc(S(=O)(=O)N2CCOCC2)ccc1Cl)c1ccccc1F | 15 | i | -3 | 0 | 97 | -1
CNc1c2c(nn1C)CCCC2 | -2 | +! | -6 | 2 | 103 | -1
COc1cc2c(cc1OC)C(C)N(C(=O)/C=C/c1cc(OC)c(OC)c(OC)c1)CC2 (centres undefined) | 9 | i | 9 | 0 | 82* | 4
CCCCC(=O)Nc1ccc(C(=O)N(CC)c2ccccc2C)cc1 | -8 | i | -2 | 0 | 102 | 7
O=C(N/N=C/C=C\c1ccccc1)c1cnccn1 | -1 | i | 4 | 2 | 97 | 4
OC(c1ccccc1)C(O)c1ccccc1 (centres undefined) | 4 | i | 0 | 3 | 91* | 4
CCOC(=O)c1sc2ncn(/N=C/c3ccc(O)c(OC)c3)c(=O)c2c1C | 6 | i | 105* | 6 | 93 | 2
N#C/C(=C1\CCCN1)c1nc2ccccc2c(=O)[nH]1 | 74* | i | 2 | -4 | 100 | 1
CC(=O)N(c1ccccc1)c1ccc([N+](=O)[O-])cc1[N+](=O)[O-] | -5 | + | -4 | 12 | 98 | 1
Cc1ccc(OCC(=O)Nc2nnc(S(=O)(=O)N3CCC(C)CC3)s2)cc1 | 6 | ? | -3 | -14 | 74* | -15
O=C(O)c1ccccc1C1=Nc2ccc(O)cc2Oc2cc(O)ccc21 | 2 | i | -2 | 59* | 100 | -89
CN(C)c1nc(=NCc2cccs2)ss1 | 2 | i | 65* | 3 | · | 1
Cc1ccc(S(=O)(=O)N2CCC[C@H]2C(=O)OCc2nc3ccccc3s2)cc1 | 2 | i | 10 | -1 | · | 0
COc1cc(/C=C2/C(=O)NN(c3ccc(Cl)cc3)C2=O)cc(Br)c1O | 4 | i | 11 | 8 | 111 | -10
C[C@]12c3[nH]c4cc(-c5ccco5)ccc4c3CCN1C(=O)[C@@H](CC(=O)NCCN1CCOCC1)C[C@@H]2C(=O)N1CCOCC1 | 1 | + | 2 | -2 | 97 | -3
COc1ccc(CNC(=O)c2c(O)c3cc(OC)c(OC)cc3[nH]c2=O)cc1OC | 1 | i | -6 | 1 | 79* | 2
COCC(=O)N(C)CC1CCCN(CCc2ccccc2OC)C1 (centres undefined) | -2 | i | 3 | 2 | 107 | 0
SMILES | Cardio protect | Myeloid diff 2 | Exocytosis inh | SENP1 FRET inh | DSG3 Ab inh | HNF4A DNA FP
O=C(NN=Cc1ccccc1)NN=Cc1ccccc1 | -17 | i | 1 | 0 | 103 | 1
COc1cc(/C=N/NC(=S)Nc2cccc(Cl)c2C)ccc1OCC(=O)N1CC(C)OC(C)C1 (centres undefined) | 55* | i | 2 | 3 | 86 | -1
CN(C)c1ccc(C(C(=O)NC2CCCCC2)N(Cc2ccco2)C(=O)c2snc(C(N)=O)c2N)cc1 (centres undefined) | 53* | i | 22 | -3 | 105 | 2
Cc1cnc(C(=O)OCc2ccc(Br)cc2)cn1 | 2 | i | -16 | -9 | 100 | 9
CCCCCCc1cc2cc(-c3nnc(-c4ccccc4O)o3)c(=O)oc2cc1O | -18 | + | 9 | -22 | 113 | -98
O=c1[nH]c(N2CCOCC2)nc2c1CCCC2 | 44 | i | 2 | 2 | 102 | 0
Cc1c(Cl)sn(-c2ccc(Cl)cc2)c1=O | -24 | ? | 92* | 0 | 72 | 2
CCc1nnc(NC(=O)C(NS(=O)(=O)c2ccc3c(c2)OCCO3)C(C)C)s1 (centres undefined) | -2 | i | -3 | 1 | 104 | -1
CCOC(=O)C1(CCOc2ccccc2)CCN(Cc2ccc(NC(C)=O)cc2)CC1 | -3 | i | 1 | 2 | 83 | -2
O=C(OCCOCCN=C1NS(=O)(=O)c2ccccc21)c1ccc(F)cc1 | 1 | i | -5 | 4 | 48* | 4
CCOC(=O)Cc1csc(NC(=O)c2sc3nc4ccc(C)cc4cc3c2N)n1 | 22 | i | -1 | 26 | 125 | 38*
Cc1ccc(-c2noc(CCC(=O)NC3CCN(Cc4ccccc4)CC3)n2)cc1 | -17 | i | 0 | 1 | 101 | -38
O=C1NC(=O)/C(=C/c2ccco2)N1 | 10 | i | -5 | 3 | 106 | -4
CC(C)N(C(=O)CO/N=C/c1cccc([N+](=O)[O-])c1)C(C)C | 2 | i | 2 | 2 | 103 | -2
CCCCC(=O)N/N=C/c1ccc(-c2ccc([N+](=O)[O-])cc2)o1 | 3 | i | -2 | -35 | 99 | 3
Cc1ccc(NCc2ccc(O)c3ncccc23)cc1C | 63* | i | 2 | -1 | 105 | -18
CC(=O)Oc1cc(O)c2c(=O)c(OC(C)=O)c(-c3ccc(OC(C)=O)c(OC(C)=O)c3)oc2c1 | 45 | i | -1 | 51* | 105 | -3
CCOC(=O)Cc1csc(NC(=O)COc2ccccc2)n1 | 4 | i | 2 | 0 | 65* | 4
CCOC(=O)c1cc(-c2ccc(/C=N\n3cnnc3)o2)ccc1Cl | 67* | i | -2 | -6 | 107 | 1
CCCn1nc(NC(=O)c2cccs2)c2cc3cc(OC)ccc3nc21 | 20 | i | 2 | -18 | 105 | 6
COC(=O)c1ccccc1NC(=O)c1ccc(NC(=O)C2CCCO2)cc1 (centres undefined) | 7 | i | 18 | 2 | 103 | -2
COC(=O)c1ccc(NC(=O)C2CC(=O)N(c3cc(C)ccc3C)C2)cc1 (centres undefined) | 0 | i | 40 | 2 | 101 | -4
